Experimental data from article PMC2856757 (Journal of structural biology, 2010).

Legend:
Format in all cases: physicochemical
[1] = Circular dichroism spectra; details: 5°C; for [θ]222 Benign (mean residue ellipticity at 222 nm): CD, peptide 211μm to 265μm (0.2 mg/ml), 1 mm cell, average of 6 scans; for [θ]222 Benign (mean residue ellipticity at 222 nm) / [θ]222/[θ]208 Benign: benign buffer (100mM KCl, 50mM PO4, pH 7); for [θ]222/[θ]208 50% TFE / [θ]222/[θ]208 Benign: ratio of mean residue ellipticity at 222 nm and 208 nm; for [θ]222/[θ]208 50% TFE: 50/50 benign buffer/TFE (v/v)
How it was run: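 Disulfide-bridged peptides (N-acetylated, C-amidated, N-terminal Cys-Gly-Gly, air-oxidised overnight at 4°C in 100mM ammonium bicarbonate pH 8.3). Stocks of 2mg/mL in benign buffer are diluted to 0.2 mg/ml in benign buffer or buffer with 50% TFE. Concentration is by amino acid analysis. Scans run 190–255 nm in 0.5 nm steps at 50 nm per minute. Ellipticity is converted to molar ellipticity using mean residue weight, path length and concentration.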

[2] = Thermal denaturation by circular dichroism spectroscopy at 222 nm; details: CD at 222 nm, benign buffer (100mM KCl, 50mM PO4, pH 7), 5°C to 90°C in 0.5°C increments, 60°C/hour, from plot of fraction folded versus temperature
How it was run: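 Disulfide-bridged two-stranded peptides (air-oxidised overnight at 4°C in 100mM ammonium bicarbonate, pH 8.3) diluted to 0.2 mg/ml in 100mM KCl, 50mM PO4, pH 7 (1 mm cell). Concentration by amino acid analysis. Ellipticity at 222 nm scanned 5°C to 90°C, 0.5°C steps, 60°C/hour. Fraction folded from observed, fully folded and fully unfolded ellipticities. Tm is the 50%-unfolded temperature; ΔTm is taken versus native peptide.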

[3] = RP-HPLC temperature profiling of peptide self-association; details: Gemini C18, 100mM NaClO4, 10mM NH4H2PO4, pH 7, 2%B per minute, 5°C - 80°C in 3°C increments, peptide 1.7mg/ml, retention times normalized to 5°C minus random coil control peptide
How it was run: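 Gradient is 0-100%B over 50 minutes; eluent B is 50/50 H2O/CH3CN with the same salts. Retention time at each temperature minus that at 5°C gives the normalised value. Association parameter = peptide normalised value minus control normalised value; the maximum is reported.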

[4] = listed as R101A/L110A/K112A/K118A

Substance	[θ]222 Benign (mean residue ellipticity at 222 nm) [1]	[θ]222/[θ]208 50% TFE [1] [deg cm^2 dmol^-1]	[θ]222/[θ]208 Benign [1] [deg cm^2 dmol^-1]	[θ]222/[θ]208 Benign ([1]; listed as native peptide)	Tm (temperature at which 50% of the peptide is unfolded) [2] [°C]	PA,Max (maximum association parameter, self-association) [3]	Tm (temperature at which 50% of the peptide is unfolded) [2, 4]	PA,Max (maximum association parameter, self-association) [3, 4]
Native: native tropomyosin 85-119 coiled-coil sequence with N-terminal Cys-Gly-Gly linker, N-acetylated, C-amidated, disulfide-bridged (Ac-CGGVASLNRRIQLVEEELDRAQERLATALQKLEEAEKA-NH2; also: disulfide-bridged two-stranded dimer (linker Cys); UniProt P09493 85-119, looked up, fragment)	-36,213 deg cm^2 dmol^-1	0.96	1.08	greater than 1 deg cm^2 dmol^-1	52.9	3.4		
TM2: TM85-119 analog with K118A substitution (VASLNRRIQLVEEELDRAQERLATALQKLEEAEAA; not fully specified; Cys-Gly-Gly linker; UniProt P09493 85-119, looked up, variant K118A)	-30,548 deg cm^2 dmol^-1	0.97	1.08		48.7	2.7		
TM3: TM85-119 analog with K112A/K118A substitutions (VASLNRRIQLVEEELDRAQERLATALQALEEAEAA; not fully specified; Cys-Gly-Gly linker; UniProt P09493 85-119, looked up, variant K112A K118A)	-29,457 deg cm^2 dmol^-1	0.97	1.08		45.3	2.4		
TM4: TM85-119 analog with R101A substitution (VASLNRRIQLVEEELDAAQERLATALQKLEEAEKA; not fully specified; Cys-Gly-Gly linker; UniProt P09493 85-119, looked up, variant R101A)	-34,390 deg cm^2 dmol^-1	0.96	1.08		46.0	1.8		
TM7: TM85-119 analog with R101A/L110A/K112A/K118A substitutions (VASLNRRIQLVEEELDAAQERLATAAQALEEAEAA; not fully specified; Cys-Gly-Gly linker; UniProt P09493 85-119, looked up, variant R101A L110A K112A K118A)	-9,578 deg cm^2 dmol^-1	0.97	0.86		<5	0	less than 5 °C	zero
